The record followed here is ChEMBL document CHEMBL4627406, “Amino Acids Bearing Aromatic or Heteroaromatic Substituents as a New Class of Ligands for the Lysosomal Sialic Acid Transporter Sialin” (J Med Chem, 2020).

pIC50, pKi: −log10 of the molar value.

One may read the pIC50 as the negative decadic logarithm of the IC50, by convention in mol/L. As usually defined, the pKi is −log10 of the Ki, conventionally taken in molar units. By logP is commonly meant a log measure of how a compound divides between an organic and an aqueous phase.

Series [1] addresses T1, Sialin (Homo sapiens, UniProt Q9NRA2).
T1 sequence (Q9NRA2 whole entry): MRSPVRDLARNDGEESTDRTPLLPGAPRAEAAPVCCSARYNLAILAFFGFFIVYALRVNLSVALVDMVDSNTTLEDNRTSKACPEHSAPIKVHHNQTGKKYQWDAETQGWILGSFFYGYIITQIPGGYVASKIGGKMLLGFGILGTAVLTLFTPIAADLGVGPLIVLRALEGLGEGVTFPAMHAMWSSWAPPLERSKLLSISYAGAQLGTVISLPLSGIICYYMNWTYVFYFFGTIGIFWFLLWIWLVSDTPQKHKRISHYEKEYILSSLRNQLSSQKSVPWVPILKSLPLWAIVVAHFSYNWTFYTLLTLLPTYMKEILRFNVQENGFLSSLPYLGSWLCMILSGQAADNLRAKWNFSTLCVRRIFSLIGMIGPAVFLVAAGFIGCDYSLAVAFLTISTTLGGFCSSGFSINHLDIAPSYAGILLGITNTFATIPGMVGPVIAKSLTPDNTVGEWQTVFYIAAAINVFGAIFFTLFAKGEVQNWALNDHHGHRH
Briefly: Inhibition of human recombinant-Sialin expressed in HEK293 cells assessed as reduction in [3H]Neu5Ac uptake at 30 to 300 uM incubated for 15 mins by liquid scintillation counting method. The format is cell-based. Summed up: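 HEK293 cells expressing EGFP-human sialin L22G/L23G (sorting mutant at the plasma membrane), assayed 2 days after lipofection. Uptake of [3H]Neu5Ac (12.5 nM) over 15 min at room temperature in MES-Na+ pH 5.0 with inhibitor added together with tracer. Cells washed twice ice-cold, radioactivity counted by liquid scintillation. Dose-response run in triplicate, two to three independent experiments.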

For series [2], the target named is T1, Sialin. Briefly: Non-competitive inhibition of human recombinant-Sialin expressed in HEK293 cells assessed as reduction in [3H]Neu5Ac uptake incubated for 15 mins by liquid scintillation counting method. The format is cell-based.
Series [3] can be described thus: Lipophilicity, log Pof the compound. The format is physicochemical. Conditions: octanol/water.

As to `CC(C)C[C@H](NC(=O)OCC1c2ccccc2-c2ccccc21)C(=O)O`, the pIC50 at Sialin [1] is 4.62 to 4.63. Also, the negative-log Ki (pKi) on Sialin [2] is 4.99. This molecule also displayed a logP in series [3] of 4.1.

For `CC(C)C[C@H](NC(=O)N1CCCCCC1)C(=O)N[C@H](Cc1cn(C)c2ccccc12)C(=O)N[C@H](Cc1ccccn1)C(=O)O`, at Sialin [1], the negative-log Ki (pKi) was 4.70. Moreover, the logP in series [3] turned out to be 2.29.

Take `O=C(N[C@@H](CSCc1cc(=O)oc2cc(O)ccc12)C(=O)O)OCC1c2ccccc2-c2ccccc21`: on Sialin [1], the pIC50 is 5.54 to 5.62. Further, on Sialin [2], the negative logarithm of the Ki (pKi) is 5.11. Also, in series [3], the logP turned out to be 3.91.
